From ChEMBL document CHEMBL1132297, “Novel cryptophycin antitumor agents: synthesis and cytotoxicity of fragment "B" analogues” (J Med Chem, 1999)

What follows are molecules tested on CCRF-CEM (assay: In vitro cytotoxicity against human leukemia CCRF-CEM tumor cell lines).
Assay type: functional, cell-based
Summary of the method: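 Log-phase cells seeded at 4.8×10^4 cells per well in RPMI-1640 with 10% dialyzed FBS and 25 mM HEPES. Compounds were dissolved in DMSO at 0.2 mg/mL, serially diluted 1:3 in DMSO, and added to duplicate wells; DMSO final 0.5%, with DMSO-only control wells. Exposure 72 h at 37 °C, 5% CO2. Suspension cells counted by Coulter counter; IC50 from dose–response curves.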
`CC(C)C[C@@H]1OC(=O)C(C)(C)CNC(=O)[C@@H](Cc2cccnc2)NC(=O)/C=C/C[C@@H]([C@H](C)/C=C/c2ccccc2)OC1=O` was tested, and the IC50 was 997 nM. In the case of `CC(C)C[C@@H]1OC(=O)C(C)(C)CNC(=O)[C@@H](COCc2ccccc2)NC(=O)/C=C/C[C@@H]([C@H](C)[C@H]2O[C@@H]2c2ccccc2)OC1=O`, the IC50 is reported as 249 nM. `CC(C)C[C@@H]1OC(=O)C(C)(C)CNC(=O)[C@@H](C(C)C)NC(=O)/C=C/C[C@@H]([C@H](C)/C=C/c2ccccc2)OC1=O` was tested, and the IC50 was over 1850 nM. For `CC(C)C[C@@H]1OC(=O)C(C)(C)CNC(=O)[C@@H](Cc2ccc(N(C)C)c(Cl)c2)NC(=O)/C=C/C[C@@H]([C@H](C)[C@H]2O[C@@H]2c2ccccc2)OC1=O`, the IC50 was 0.054 nM. Work on `CC(C)C[C@@H]1OC(=O)C(C)(C)CNC(=O)[C@@H](c2ccc(O)cc2)NC(=O)/C=C/C[C@@H]([C@H](C)/C=C/c2ccccc2)OC1=O` yielded an IC50 of over 1690 nM. Work on `CC(C)C[C@@H]1OC(=O)C(C)(C)CNC(=O)[C@H]2CCCN2C(=O)/C=C/C[C@@H]([C@H](C)/C=C/c2ccccc2)OC1=O` yielded an IC50 of over 1860 nM. Molecule `CC(C)C[C@@H]1OC(=O)C(C)(C)CNC(=O)[C@@H](c2ccc(O)cc2)NC(=O)/C=C/C[C@@H]([C@H](C)[C@H]2O[C@@H]2c2ccccc2)OC1=O` has an IC50 of 274 nM. `CC(C)C[C@@H]1OC(=O)C(C)(C)CNC(=O)[C@@H](Cc2ccc(N)c(Cl)c2)NC(=O)/C=C/C[C@@H]([C@H](C)[C@H]2O[C@@H]2c2ccccc2)OC1=O` gave an IC50 of 0.58 nM. With `CC(C)C[C@@H]1OC(=O)C(C)(C)CNC(=O)[C@@H](Cc2cccc3ccccc23)NC(=O)/C=C/C[C@@H]([C@H](C)/C=C/c2ccccc2)OC1=O` the IC50 was over 1570 nM. `CC(C)C[C@@H]1OC(=O)C(C)(C)CNC(=O)[C@@H](Cc2ccc(O)c(Cl)c2)NC(=O)/C=C/C[C@@H]([C@H](C)[C@@H]2O[C@H]2c2ccccc2)OC1=O` showed an IC50 of 31 nM. `CC(C)C[C@@H]1OC(=O)C(C)(C)CNC(=O)[C@@H](CCc2ccccc2)NC(=O)/C=C/C[C@@H]([C@H](C)[C@H]2O[C@@H]2c2ccccc2)OC1=O` was tested, and the IC50 was 598 nM. Work on `CC(C)C[C@@H]1OC(=O)C(C)(C)CNC(=O)[C@@H](Cc2ccc(O)cc2)NC(=O)/C=C/C[C@@H]([C@H](C)/C=C/c2ccccc2)OC1=O` yielded an IC50 of 734 nM. `CC(C)C[C@@H]1OC(=O)C(C)(C)CNC(=O)[C@@H](Cc2ccc(N)cc2)NC(=O)/C=C/C[C@@H]([C@H](C)/C=C/c2ccccc2)OC1=O` was tested, and the IC50 was 1540 nM. `CC(C)C[C@@H]1OC(=O)C(C)(C)CNC(=O)[C@H]2CCCN2C(=O)/C=C/C[C@@H]([C@H](C)[C@H]2O[C@@H]2c2ccccc2)OC1=O` was tested, and the IC50 was 1350 nM. For `CC(C)C[C@@H]1OC(=O)C(C)(C)CNC(=O)CNC(=O)/C=C/C[C@@H]([C@H](C)[C@H]2O[C@@H]2c2ccccc2)OC1=O`, the IC50 was over 1940 nM. With `CC(C)C[C@@H]1OC(=O)C(C)(C)CNC(=O)[C@@H](Cc2ccc(I)cc2)NC(=O)/C=C/C[C@@H]([C@H](C)/C=C/c2ccccc2)OC1=O` the IC50 was 607 nM. `CC(C)C[C@@H]1OC(=O)C(C)(C)CNC(=O)[C@@H](Cc2ccc3ccccc3c2)NC(=O)/C=C/C[C@@H]([C@H](C)[C@H]2O[C@@H]2c2ccccc2)OC1=O` was tested, and the IC50 was 48 nM. Work on `CC(C)C[C@@H]1OC(=O)C(C)(C)CNC(=O)[C@@H](CC2CCCCC2)NC(=O)/C=C/C[C@@H]([C@H](C)[C@H]2O[C@@H]2c2ccccc2)OC1=O` yielded an IC50 of 8.8 nM. With `CC(C)C[C@@H]1OC(=O)C(C)(C)CNC(=O)[C@@H](Cc2ccc(NC(=O)OCC3c4ccccc4-c4ccccc43)cc2)NC(=O)/C=C/C[C@@H]([C@H](C)C2OC2c2ccccc2)OC1=O` (stereo not given in full) the IC50 was 115 nM. For `COc1ccc(C[C@H]2NC(=O)/C=C/C[C@@H]([C@H](C)C3O[C@@H]3c3ccccc3)OC(=O)[C@H](CC(C)C)OC(=O)C(C)(C)CNC2=O)cc1Cl` (stereo not given in full), the IC50 was 0.022 nM. Molecule `CC(C)C[C@@H]1OC(=O)C(C)(C)CNC(=O)[C@@H](COCc2ccccc2)NC(=O)/C=C/C[C@@H]([C@H](C)/C=C/c2ccccc2)OC1=O` has an IC50 of 856 nM. Work on `CC(C)C[C@@H]1OC(=O)C(C)(C)CNC(=O)[C@@H](Cc2ccc(NC(=O)OCC3c4ccccc4-c4ccccc43)c(Cl)c2)NC(=O)/C=C/C[C@@H]([C@H](C)/C=C/c2ccccc2)OC1=O` yielded an IC50 of over 1250 nM. `CC(C)C[C@@H]1OC(=O)C(C)(C)CNC(=O)[C@@H](Cc2ccc(N)cc2)NC(=O)/C=C/C[C@@H]([C@H](C)[C@H]2O[C@@H]2c2ccccc2)OC1=O` showed an IC50 of 10.1 nM. `CC(C)C[C@@H]1OC(=O)C(C)(C)CNC(=O)[C@@H](Cc2ccc(O)cc2)NC(=O)/C=C/C[C@@H]([C@H](C)[C@H]2O[C@@H]2c2ccccc2)OC1=O` was tested, and the IC50 was 4.11 nM. `CC(C)C[C@@H]1OC(=O)C(C)(C)CNC(=O)[C@@H](Cc2ccc(O)c(Cl)c2)NC(=O)/C=C/C[C@@H]([C@H](C)/C=C/c2ccccc2)OC1=O` gave an IC50 of 269 nM. `CC(C)C[C@@H]1OC(=O)C(C)(C)CNC(=O)[C@@H](CCc2ccccc2)NC(=O)/C=C/C[C@@H]([C@H](C)/C=C/c2ccccc2)OC1=O` showed an IC50 of 1660 nM. `CC(C)C[C@@H]1OC(=O)C(C)(C)CNC(=O)[C@@H](Cc2ccc(O)c(Cl)c2)NC(=O)/C=C/C[C@@H]([C@H](C)[C@H]2O[C@@H]2c2ccccc2)OC1=O` gave an IC50 of 0.52 nM. In the case of `CC(C)C[C@@H]1OC(=O)C(C)(C)CNC(=O)[C@@H](Cc2ccc(O)c(O)c2)NC(=O)/C=C/C[C@@H]([C@H](C)/C=C/c2ccccc2)OC1=O`, the IC50 is reported as 1300 nM. `CC(C)C[C@@H]1OC(=O)C(C)(C)CNC(=O)[C@@H](Cc2cccc3ccccc23)NC(=O)/C=C/C[C@@H]([C@H](C)[C@H]2O[C@@H]2c2ccccc2)OC1=O` gave an IC50 of 35 nM. Work on `CC(C)C[C@@H]1OC(=O)C(C)(C)CNC(=O)[C@@H](C(C)C)NC(=O)/C=C/C[C@@H]([C@H](C)[C@H]2O[C@@H]2c2ccccc2)OC1=O` yielded an IC50 of over 1800 nM. `CC(C)C[C@@H]1OC(=O)C(C)(C)CNC(=O)[C@@H](CC2CCCCC2)NC(=O)/C=C/C[C@@H]([C@H](C)/C=C/c2ccccc2)OC1=O` was tested, and the IC50 was over 1680 nM. Molecule `CC(C)C[C@@H]1OC(=O)C(C)(C)CNC(=O)[C@@H](Cc2ccc(NC(=O)OCC3c4ccccc4-c4ccccc43)cc2)NC(=O)/C=C/C[C@@H]([C@H](C)/C=C/c2ccccc2)OC1=O` has an IC50 of over 1200 nM. `CC(C)C[C@@H]1OC(=O)C(C)(C)CNC(=O)[C@@H](Cc2ccc3ccccc3c2)NC(=O)/C=C/C[C@@H]([C@H](C)/C=C/c2ccccc2)OC1=O` showed an IC50 of over 1570 nM. Molecule `CC(C)C[C@@H]1OC(=O)C(C)(C)CNC(=O)[C@@H]([C@H](C)O)NC(=O)/C=C/C[C@@H]([C@H](C)[C@H]2O[C@@H]2c2ccccc2)OC1=O` has an IC50 of 1060 nM. Work on `COc1ccc(C[C@H]2NC(=O)/C=C/C[C@@H]([C@H](C)/C=C/c3ccccc3)OC(=O)[C@H](CC(C)C)OC(=O)C(C)(C)CNC2=O)cc1Cl` yielded an IC50 of 13.8 nM. `CC(C)C[C@@H]1OC(=O)C(C)(C)CNC(=O)CNC(=O)/C=C/C[C@@H]([C@H](C)/C=C/c2ccccc2)OC1=O` was tested, and the IC50 was over 2000 nM. `CC(C)C[C@@H]1OC(=O)C(C)(C)CNC(=O)[C@@H]([C@H](C)O)NC(=O)/C=C/C[C@@H]([C@H](C)/C=C/c2ccccc2)OC1=O` was tested, and the IC50 was over 1840 nM. For `CC(C)C[C@@H]1OC(=O)C(C)(C)CNC(=O)[C@@H](Cc2ccc3ccccc3c2)NC(=O)/C=C/C[C@@H]([C@H](C)[C@@H]2O[C@H]2c2ccccc2)OC1=O`, the IC50 was 866 nM. In the case of `CC(C)C[C@@H]1OC(=O)C(C)(C)CNC(=O)[C@@H](Cc2ccc(NC(=O)OCC3c4ccccc4-c4ccccc43)c(Cl)c2)NC(=O)/C=C/C[C@@H]([C@H](C)C2OC2c2ccccc2)OC1=O` (stereo not given in full), the IC50 is reported as 15.3 nM. Molecule `CC(C)C[C@@H]1OC(=O)C(C)(C)CNC(=O)[C@@H](Cc2cccc3ccccc23)NC(=O)/C=C/C[C@@H]([C@H](C)[C@@H]2O[C@H]2c2ccccc2)OC1=O` has an IC50 of 327 nM. `CC(C)C[C@@H]1OC(=O)C(C)(C)CNC(=O)[C@@H](CCc2ccccc2)NC(=O)/C=C/C[C@@H]([C@H](C)[C@@H]2O[C@H]2c2ccccc2)OC1=O` gave an IC50 of over 1620 nM. `CC(C)C[C@@H]1OC(=O)C(C)(C)CNC(=O)[C@@H](Cc2ccc(N)c(Cl)c2)NC(=O)/C=C/C[C@@H]([C@H](C)/C=C/c2ccccc2)OC1=O` gave an IC50 of 500 nM. With `CC(C)C[C@@H]1OC(=O)C(C)(C)CNC(=O)[C@@H](Cc2ccccc2)NC(=O)/C=C/C[C@@H]([C@H](C)[C@H]2O[C@@H]2c2ccccc2)OC1=O` the IC50 was 0.183 nM. Molecule `CC(C)C[C@@H]1OC(=O)C(C)(C)CNC(=O)[C@@H](COCc2ccccc2)NC(=O)/C=C/C[C@@H]([C@H](C)[C@@H]2O[C@H]2c2ccccc2)OC1=O` has an IC50 of 975 nM. For `CC(C)C[C@@H]1OC(=O)C(C)(C)CNC(=O)[C@@H](Cc2ccccc2)NC(=O)/C=C/C[C@@H]([C@H](C)/C=C/c2ccccc2)OC1=O`, the IC50 was 412 nM.
